{"source": "ChEMBL document CHEMBL1649301", "about": "“Polyamine transport as a target for treatment of Pneumocystis pneumonia” (Antimicrob Agents Chemother, 2009)", "key": {"[1]": {"test": "Cytotoxicity against Sprague-Dawley rat alveolar macrophages assessed as cell viability at 0.4 mM after 3 hrs by trypan blue exclusion assay", "type": "cell-based, Macrophage", "details": "read-out: Activity", "outline": "(§1)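 Alveolar macrophages from normal rats (10⁶ per well) were kept in serum-free DMEM with compound for 3 h. They were then stained with 0.4% trypan blue, and unstained viable cells were counted.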"}, "[2]": {"test": "Inhibition of polyamine transporter expressed in CHO cells", "type": "cell-based"}, "Pneumocystis carinii [3]": {"tested_on": "Pneumocystis carinii", "test": "Antimicrobial activity against Pneumocystis carinii infected in Sprague-Dawley rat assessed as effect on alveolar structure at 0.5 mg/kg, intranasally every 2 days 28 days after infection for 21 days", "type": "functional, organism-based", "parameters": "dose 0.5 mg/kg", "outline": "(§2)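 Female Sprague-Dawley rats (~120 g) were immunosuppressed with dexamethasone at 1.8 mg/liter in drinking water. After 1 week they received a transtracheal inoculum of 7.5 × 10⁶ trophic forms, plus penicillin i.m. weekly. From infection day 28, they were given 50 μl of a 1 mM solution intranasally every 2 days. After 21 days, lungs were fixed in 4% paraformaldehyde, and paraffin sections were H&E-stained and examined by light microscopy. Inflammation was graded 0–5.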"}, "Pneumocystis carinii [4]": {"tested_on": "Pneumocystis carinii", "test": "Antimicrobial activity against Pneumocystis carinii infected in Sprague-Dawley rat assessed as effect on foamy exudates in alveoli at 0.5 mg/kg, intranasally every 2 days 28 days after infection for 21 days", "type": "functional, organism-based", "parameters": "dose 0.5 mg/kg", "outline": "as §2"}, "Pneumocystis carinii [5]": {"tested_on": "Pneumocystis carinii", "test": "Antimicrobial activity against Pneumocystis carinii infected in Sprague-Dawley rat assessed as reduction of inflammatory cell infiltration at 0.5 mg/kg, intranasally every 2 days 28 days after infection for 21 days", "type": "functional, organism-based", "parameters": "dose 0.5 mg/kg", "outline": "as §2"}, "Pneumocystis carinii [6]": {"tested_on": "Pneumocystis carinii", "test": "Antimicrobial activity against Pneumocystis carinii infected in Sprague-Dawley rat assessed as increase of host survival time at 0.5 mg/kg, intranasally every 2 days 28 days after infection", "type": "functional", "outline": "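Female Sprague-Dawley rats (~120 g) were immunosuppressed with dexamethasone 1.8 mg/liter in drinking water. One week later they were inoculated transtracheally with 7.5 × 10⁶ trophic forms, with weekly intramuscular penicillin. From infection day 28, rats received 50 μl of a 1 mM solution intranasally every 2 days (7–8 rats/group), alongside untreated infected and uninfected controls. Survival was followed to day 84 and compared by Kaplan-Meier/log-rank.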"}, "CHO-MG": {"tested_on": "CHO-MG", "test": "Inhibition of polyamine uptake in CHO-MG cells", "type": "functional, cell-based", "details": "Cricetulus griseus"}, "Pneumocystis carinii [7]": {"tested_on": "Pneumocystis carinii", "test": "Antimicrobial activity against Pneumocystis carinii infected in Sprague-Dawley rat assessed as reduction of number of apoptotic alveolar macrophages at 0.5 mg/kg, intranasally every 2 days 28 days after infection for 21 days", "type": "functional", "outline": "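Lung sections came from infected, dexamethasone-treated rats given 50 μl of 1 mM intranasally every 2 days for 21 days from day 28. Sections were digested with proteinase K (20 μg/ml, room temperature, 10 min), then TdT/fluorescein-12-dUTP labelled (37°C, 1 h) and DAPI-mounted. Apoptotic macrophage percentage was taken as TUNEL+/DAPI+ cells over 10 random 100× fields per slide.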"}, "[8]": {"test": "Ratio of IC50 for polyamine uptake in CHO-MG cells to IC50 for polyamine transporter expressed in CHO cells"}, "Pneumocystis carinii [9]": {"tested_on": "Pneumocystis carinii", "test": "Antimicrobial activity against Pneumocystis carinii infected in Sprague-Dawley rat assessed as reduction of organism burden in lungs at 0.5 mg/kg, intranasally every 2 days 28 days after infection for 21 days", "type": "functional, organism-based", "parameters": "dose 0.5 mg/kg", "outline": "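The dexamethasone-immunosuppressed, P. carinii-infected female Sprague-Dawley rats were dosed intranasally with 50 μl of a 1 mM solution every 2 days from infection day 28, for 21 days. Cysts were counted in paraffin lung sections stained with modified Grocott's methenamine silver, and burden was graded on a 0–4 scale.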"}, "[10]": {"test": "Cytotoxicity against Sprague-Dawley rat alveolar macrophages assessed as cell viability at 2 mM after 3 hrs by trypan blue exclusion assay", "type": "cell-based, Macrophage", "details": "for Activity: macrophage, 3 h, 2000 µM", "outline": "as §1"}, "Pneumocystis carinii [11]": {"tested_on": "Pneumocystis carinii", "test": "Antimicrobial activity against Pneumocystis carinii infected in Sprague-Dawley rat assessed as reduction of alveolar septum thickness at 0.5 mg/kg, intranasally every 2 days 28 days after infection for 21 days", "type": "functional, organism-based", "parameters": "dose 0.5 mg/kg", "outline": "as §2"}, "Pneumocystis carinii [12]": {"tested_on": "Pneumocystis carinii", "test": "Antimicrobial activity against Pneumocystis carinii infected in Sprague-Dawley rat assessed as reduction of inflammation at 0.5 mg/kg, intranasally every 2 days 28 days after infection for 21 days", "type": "functional, organism-based", "parameters": "dose 0.5 mg/kg", "outline": "as §2"}, "Pneumocystis carinii [13]": {"tested_on": "Pneumocystis carinii", "test": "Antimicrobial activity against Pneumocystis carinii infected in Sprague-Dawley rat assessed as reduction of foamy exudates in alveoli at 0.5 mg/kg, intranasally every 2 days 28 days after infection for 21 days", "type": "functional, organism-based", "parameters": "dose 0.5 mg/kg", "outline": "as §2"}, "Pneumocystis carinii [14]": {"tested_on": "Pneumocystis carinii", "test": "Antimicrobial activity against Pneumocystis carinii infected in Sprague-Dawley rat assessed as increase of open alveolar space at 0.5 mg/kg, intranasally every 2 days 28 days after infection for 21 days", "type": "functional, organism-based", "parameters": "dose 0.5 mg/kg", "outline": "as §2"}}, "note": "Activity calls are given as the source filed them. No cut-off for these calls is given here.", "data": [{"compound": "NCCCCNCCCCNCc1c2ccccc2cc2ccccc12", "values": [{"measurement": "viability at 3 h, 400 µM", "setting": "[1]", "result": "< 16", "unit": "%"}, {"measurement": "IC50", "setting": "[2]", "result": 0.45, "unit": "µM"}]}, {"compound": "Cl.NCCCCNCCCCNCc1ccc(CNCCCCNCCCCN)cc1", "values": [{"measurement": "Activity", "setting": "Pneumocystis carinii [3]", "result": "inactive"}, {"measurement": "Activity", "setting": "Pneumocystis carinii [4]", "result": "inactive"}, {"measurement": "Activity", "setting": "Pneumocystis carinii [5]", "result": "Active"}, {"measurement": "Survival", "setting": "Pneumocystis carinii [6]", "result": 84, "unit": "days"}, {"measurement": "IC50", "setting": "CHO-MG", "result": 50.2, "unit": "µM"}, {"measurement": "Activity", "setting": "Pneumocystis carinii [7]", "result": "inactive"}, {"measurement": "Ratio IC50", "setting": "[8]", "result": 677}, {"measurement": "Activity", "setting": "Pneumocystis carinii [9]", "result": "Active"}, {"measurement": "IC50", "setting": "[2]", "result": 0.074, "unit": "µM"}, {"measurement": "Activity", "setting": "[10]", "result": "Non-toxic"}]}, {"compound": "Cl.NCCCCNCCCCNCc1c2ccccc2c(CNCCCCNCCCCN)c2ccccc12", "values": [{"measurement": "Activity", "setting": "Pneumocystis carinii [11]", "result": "Active"}, {"measurement": "Survival", "setting": "Pneumocystis carinii [6]", "result": 84, "unit": "days"}, {"measurement": "IC50", "setting": "CHO-MG", "result": "> 100", "unit": "µM"}, {"measurement": "Activity", "setting": "Pneumocystis carinii [7]", "result": 80, "unit": "%"}, {"measurement": "Activity", "setting": "Pneumocystis carinii [12]", "result": "Active"}, {"measurement": "Ratio IC50", "setting": "[8]", "result": ">2222"}, {"measurement": "Activity", "setting": "Pneumocystis carinii [13]", "result": "Active"}, {"measurement": "Activity", "setting": "Pneumocystis carinii [9]", "result": "Active"}, {"measurement": "Activity", "setting": "Pneumocystis carinii [14]", "result": "Active"}, {"measurement": "IC50", "setting": "[2]", "result": 0.045, "unit": "µM"}, {"measurement": "Activity", "setting": "[10]", "result": "Non-toxic"}]}, {"compound": "NCCCCNCCCCNCCCCNCc1c2ccccc2cc2ccccc12", "values": [{"measurement": "viability at 3 h, 400 µM", "setting": "[1]", "result": 88, "unit": "%"}, {"measurement": "IC50", "setting": "CHO-MG", "result": 33.2, "unit": "µM"}, {"measurement": "IC50", "setting": "[2]", "result": 10.6, "unit": "µM"}, {"measurement": "viability at 3 h, 2000 µM", "setting": "[10]; Sprague-Dawley, alveolar macrophages, read-out: Activity", "result": 42, "unit": "%"}]}, {"compound": "Cl.Cl.NCCCCNCc1c2ccccc2cc2ccccc12", "values": [{"measurement": "viability at 3 h, 400 µM", "setting": "[1]", "result": "< 16", "unit": "%"}, {"measurement": "Ratio IC50", "setting": "[8]", "result": 1}, {"measurement": "IC50", "setting": "[2]", "result": 7.7, "unit": "µM"}]}]}
